Converted amounts (≈) assume the structure as drawn. The source made the active and inactive calls. The rule behind the calls is not given here.
Legend:
Rhizopus arrhizus [1] = test: Antimicrobial activity against Rhizopus oryzae 4570; format: functional
Method in brief: (§1)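 CLSI M38-A broth microdilution. Isolates were grown on Sabouraud dextrose agar for 5 days at 35°C, and conidia were harvested in 0.85% saline. The final inoculum was about 10^4 CFU/ml, set by hemocytometer. Drug range 0.015–8.0 µg/ml; plates incubated at 35°C for 21–26 h. MIC was the lowest concentration with no discernible growth. Each strain was tested in quintuplicate.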

Rhizopus arrhizus [2] = test: Antimicrobial activity against Rhizopus oryzae 4745; format: functional; method in brief: as §1
Lichtheimia corymbifera [3] = test: Antimicrobial activity against Absidia corymbifera 4535; format: functional; method in brief: as §1
Mus musculus [4] = test: Increase in survival of Rhizopus oryzae 4570 infected neutropenic CD1 mouse at 1 mg/kg/day, ip; format: functional, organism-based
Method in brief: (§2)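 Male CD1 mice (25 g) made neutropenic with cyclophosphamide 200 mg/kg i.p. on […], +1 and +4 relative to infection. […] Inocula per mouse: R. oryzae 4570, 5 x 10^6; A. corymbifera, 5 x 10^5; R. oryzae 4745, 2 x 10^6 or 1 x 10^5. Deaths were recorded daily to day 10, with 13–18 mice/group and log-rank comparison.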

Lichtheimia corymbifera [5] = test: Percentage of infected lung in neutropenic CD1 mouse infected with Absidia corymbifera 4535 at 1 mg/kg/day, ip; format: functional; settings: route intraperitoneal
Method in brief: (§3)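 They were infected i.v. with R. oryzae 4570 (5 x 10^6 spores) or A. corymbifera (5 x 10^5 spores). On day 3 brain, lungs, spleen and kidneys were homogenized in 2 ml saline and plated whole on SDA (detection limit 1 CFU/organ). Value is % culture-positive organs; 8 mice/group.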

Lichtheimia corymbifera [6] = test: Percentage of infected spleen in neutropenic CD1 mouse infected with Absidia corymbifera 4535 at 1 mg/kg/day, ip; format: functional; settings: route intraperitoneal; method in brief: as §3
Lichtheimia corymbifera [7] = test: Percentage of infected kidney in neutropenic CD1 mouse infected with Absidia corymbifera 4535 at 1 mg/kg/day, ip; format: functional; settings: route intraperitoneal; method in brief: as §3
Mus musculus [8] = test: Increase in survival of Absidia corymbifera 4535 infected neutropenic CD1 mouse at 1 mg/kg/day, ip; format: functional, organism-based; method in brief: as §2
Mus musculus [9] = test: Increase in survival of neutropenic CD1 mouse infected with 2 mega Rhizopus oryzae 4745 at 1 mg/kg/day, ip; format: functional, organism-based; method in brief: as §2
Mus musculus [10] = test: Increase in survival of neutropenic CD1 mouse infected with 0.1 mega Rhizopus oryzae 4745 at 1 mg/kg/day, ip; format: functional, organism-based; method in brief: as §2
Rhizopus arrhizus [11] = test: Reduction of number of infection foci in Rhizopus oryzae 4570 infected neutropenic CD1 mouse kidney at 1 mg/kg/day, ip; format: functional, organism-based
Method in brief: (§4)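 On day 3 brains and kidneys were formalin-fixed and stained with Grocott-Gomori methenamine silver. At least two blinded observers counted hyphal foci and measured their size over 20 consecutive fields (15.7 mm2/section). Data are means ± SEM, 5 mice/group, ANOVA with Bonferroni.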

Lichtheimia corymbifera [12] = test: Reduction of number of infection foci in Absidia corymbifera 4535 infected neutropenic CD1 mouse kidney at 1 mg/kg/day, ip; format: functional, organism-based; method in brief: as §4
Rhizopus arrhizus [13] = test: Reduction of infection foci size in Rhizopus oryzae 4570 infected neutropenic CD1 mouse kidney at 1 mg/kg/day, ip; format: functional, organism-based; method in brief: as §4
Lichtheimia corymbifera [14] = test: Reduction of infection foci size in Absidia corymbifera 4535 infected neutropenic CD1 mouse kidney at 1 mg/kg/day, ip; format: functional, organism-based; method in brief: as §4
Lichtheimia corymbifera [15] = test: Percentage of infected brain in neutropenic CD1 mouse infected with Absidia corymbifera 4535 at 30 mg/kg/day, po; format: functional
Method in brief: (§5)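 Neutropenic CD1 mice received three daily oral prophylactic doses, the last 2 h before i.v. challenge: R. oryzae 4570 at 5 x 10^6 or A. corymbifera at 5 x 10^5 spores/mouse. On day 3 mice were killed. Brain, lungs, spleen and kidneys were homogenized in 2 ml saline and plated whole on SDA; detection limit 1 CFU/organ. Read-out was percent culture-positive organs, eight mice per group.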

Rhizopus arrhizus [16] = test: Percentage of infected lung in neutropenic CD1 mouse infected with Rhizopus oryzae 4570 at 30 mg/kg/day, po; format: functional; method in brief: as §5
Lichtheimia corymbifera [17] = test: Percentage of infected lung in neutropenic CD1 mouse infected with Absidia corymbifera 4535 at 30 mg/kg/day, po; format: functional; method in brief: as §5
Rhizopus arrhizus [18] = test: Percentage of infected spleen in neutropenic CD1 mouse infected with Rhizopus oryzae 4570 at 30 mg/kg/day, po; format: functional; method in brief: as §5
Lichtheimia corymbifera [19] = test: Percentage of infected spleen in neutropenic CD1 mouse infected with Absidia corymbifera 4535 at 30 mg/kg/day, po; format: functional; method in brief: as §5
Rhizopus arrhizus [20] = test: Percentage of infected kidney in neutropenic CD1 mouse infected with Rhizopus oryzae 4570 at 30 mg/kg/day, po; format: functional; method in brief: as §5
Lichtheimia corymbifera [21] = test: Percentage of infected kidney in neutropenic CD1 mouse infected with Absidia corymbifera 4535 at 30 mg/kg/day, po; format: functional; method in brief: as §5
Mus musculus [22] = test: Increase in survival of Rhizopus oryzae 4570 infected neutropenic CD1 mouse at 20 mg/kg/day, po; format: functional, organism-based
Method in brief: (§6)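 Male CD1 mice (25 g) were made neutropenic with i.p. cyclophosphamide, 200 mg/kg, on days […] and +4 postinfection. Oral gavage dosing (200 µl) was given daily for 3 days, the last dose 2 h before i.v. challenge; controls received PEG 200. Challenge per mouse: R. oryzae 4570, 5 x 10^6 spores; A. corymbifera, 5 x 10^5; R. oryzae 4745, 1 x 10^5. Deaths were recorded daily to day 10, moribund mice counted dead next day. 13–18 mice per group; log rank test.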

Mus musculus [23] = test: Increase in survival of Rhizopus oryzae 4570 infected neutropenic CD1 mouse at 80 mg/kg/day, po; format: functional, organism-based; method in brief: as §6
Mus musculus [24] = test: Increase in survival of Absidia corymbifera 4535 infected neutropenic CD1 mouse at 20 mg/kg/day, po; format: functional, organism-based; method in brief: as §6
Mus musculus [25] = test: Increase in survival of Absidia corymbifera 4535 infected neutropenic CD1 mouse at 80 mg/kg/day, po; format: functional, organism-based; method in brief: as §6
Mus musculus [26] = test: Increase in survival of neutropenic CD1 mouse infected with 0.1 mega Rhizopus oryzae 4745 at 50 mg/kg/day, po; format: functional, organism-based; method in brief: as §6
Rhizopus arrhizus [27] = test: Reduction of number of infection foci in Rhizopus oryzae 4570 infected neutropenic CD1 mouse kidney at 30 mg/kg/day, po; format: functional, organism-based
Method in brief: (§7)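 Neutropenic CD1 mice were given oral prophylaxis for 3 days, then i.v. challenge with R. oryzae 4570 (5 x 10^6 spores) or A. corymbifera (5 x 10^5). On day 3, brain and kidney were formalin-fixed, paraffin-embedded and stained with Grocott-Gomori methenamine silver. Number and size of hyphal foci were scored blind by at least two observers in 20 consecutive fields (15.7 mm2 per section). Values are mean ± SEM from 5 mice per group; ANOVA with Bonferroni correction.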

Rhizopus arrhizus [28] = test: Reduction of number of infection foci in Rhizopus oryzae 4570 infected neutropenic CD1 mouse brain at 30 mg/kg/day, po; format: functional, organism-based; method in brief: as §7
Lichtheimia corymbifera [29] = test: Reduction of number of infection foci in Absidia corymbifera 4535 infected neutropenic CD1 mouse kidney at 30 mg/kg/day, po; format: functional, organism-based; method in brief: as §7
Lichtheimia corymbifera [30] = test: Reduction of number of infection foci in Absidia corymbifera 4535 infected neutropenic CD1 mouse brain at 30 mg/kg/day, po; format: functional, organism-based; method in brief: as §7
Rhizopus arrhizus [31] = test: Reduction of infection foci size in Rhizopus oryzae 4570 infected neutropenic CD1 mouse kidney at 30 mg/kg/day, po; format: functional, organism-based; method in brief: as §7
Rhizopus arrhizus [32] = test: Reduction of infection foci size in Rhizopus oryzae 4570 infected neutropenic CD1 mouse brain at 30 mg/kg/day, po; format: functional, organism-based; method in brief: as §7
Lichtheimia corymbifera [33] = test: Reduction of infection foci size in Absidia corymbifera 4535 infected neutropenic CD1 mouse kidney at 30 mg/kg/day, po; format: functional, organism-based; method in brief: as §7
Lichtheimia corymbifera [34] = test: Reduction of infection foci size in Absidia corymbifera 4535 infected neutropenic CD1 mouse brain at 30 mg/kg/day, po; format: functional, organism-based; method in brief: as §7
Rhizopus arrhizus [35] = test: Percentage of infected brain in neutropenic CD1 mouse infected with Rhizopus oryzae 4570 at 30 mg/kg/day, po; format: functional; method in brief: as §5

Which MIC (Rhizopus arrhizus [1]) does the source give for `C[C@@H]1[C@H](O)[C@@H](C)/C=C/C=C/C=C/C=C/C=C/C=C/C=C/[C@H](O[C@@H]2O[C@H](C)[C@@H](O)[C@H](N)[C@@H]2O)C[C@@H]2O[C@](O)(C[C@@H](O)C[C@@H](O)[C@H](O)CC[C@@H](O)C[C@@H](O)CC(=O)O[C@H]1C)C[C@H](O)[C@H]2C(=O)O` [AMPHOTERICIN B] here?
The MIC was 2 µg/mL (≈ 2.16 µM).

What about the MIC (Rhizopus arrhizus [2]) of the same molecule?
Its MIC is 0.5 µg/mL (≈ 0.541 µM).

And the MIC (Lichtheimia corymbifera [3])?
The MIC was 1 µg/mL (≈ 1.08 µM).

And the Activity (Mus musculus [4])?
The Activity was “Active”.

What about the Activity (Lichtheimia corymbifera [5]) of the same molecule?
Its Activity is 25%.

And the Activity (Lichtheimia corymbifera [6])?
The Activity was 100%.

What about the Activity (Lichtheimia corymbifera [7]) of the same molecule?
The Activity was 62.5%.

What about the Activity (Mus musculus [8]) of the same molecule?
The Activity was “Active”.

What about the Activity (Mus musculus [9]) of the same molecule?
The Activity was “Active”.

And the Activity (Mus musculus [10])?
Its Activity is “Active”.

What about the Activity (Rhizopus arrhizus [11]) of the same molecule?
The Activity was “Active”.

What about the Activity (Lichtheimia corymbifera [12]) of the same molecule?
Its Activity is “Active”.

What about the Activity (Rhizopus arrhizus [13]) of the same molecule?
Its Activity is “Active”.

What about the Activity (Lichtheimia corymbifera [14]) of the same molecule?
The Activity was “Active”.

With `CC[C@@H]([C@H](C)O)n1ncn(-c2ccc(N3CCN(c4ccc(OC[C@@H]5CO[C@@](Cn6cncn6)(c6ccc(F)cc6F)C5)cc4)CC3)cc2)c1=O` [POSACONAZOLE] as the molecule, how does the MIC (Rhizopus arrhizus [1]) read?
Its MIC is 1 µg/mL (≈ 1.43 µM).

And the MIC (Rhizopus arrhizus [2])?
Its MIC is 1 µg/mL (≈ 1.43 µM).

What about the MIC (Lichtheimia corymbifera [3]) of the same molecule?
Its MIC is 0.25 µg/mL (≈ 0.357 µM).

And the Activity (Lichtheimia corymbifera [15])?
Its Activity is 62.5%.

What about the Activity (Rhizopus arrhizus [16]) of the same molecule?
The Activity was 100%.

And the Activity (Lichtheimia corymbifera [17])?
Its Activity is 12.5%.

What about the Activity (Rhizopus arrhizus [18]) of the same molecule?
The Activity was 100%.

What about the Activity (Lichtheimia corymbifera [19]) of the same molecule?
Its Activity is 100%.

And the Activity (Rhizopus arrhizus [20])?
The Activity was 100%.

And the Activity (Lichtheimia corymbifera [21])?
The Activity was 75%.

What about the Activity (Mus musculus [22]) of the same molecule?
The Activity was “inactive”.

What about the Activity (Mus musculus [23]) of the same molecule?
The Activity was “inactive”.

What about the Activity (Mus musculus [24]) of the same molecule?
Its Activity is “Active”.

What about the Activity (Mus musculus [25]) of the same molecule?
The Activity was “Active”.

And the Activity (Mus musculus [26])?
The Activity was “Active”.

And the Activity (Rhizopus arrhizus [27])?
Its Activity is “Active”.

And the Activity (Rhizopus arrhizus [28])?
Its Activity is “inactive”.

What about the Activity (Lichtheimia corymbifera [29]) of the same molecule?
The Activity was “Active”.

And the Activity (Lichtheimia corymbifera [30])?
Its Activity is “Active”.

What about the Activity (Rhizopus arrhizus [31]) of the same molecule?
Its Activity is “Active”.

And the Activity (Rhizopus arrhizus [32])?
Its Activity is “inactive”.

What about the Activity (Lichtheimia corymbifera [33]) of the same molecule?
Its Activity is “Active”.

What about the Activity (Lichtheimia corymbifera [34]) of the same molecule?
The Activity was “Active”.

And the Activity (Rhizopus arrhizus [35])?
Its Activity is 100%.

From ChEMBL document CHEMBL1142145, “Posaconazole prophylaxis in experimental systemic zygomycosis” (2007)
